Source: ChEMBL document CHEMBL4673214, “Synthesis and antibacterial bioactivities of cationic deacetyl linezolid amphiphiles” (Eur J Med Chem, 2018)
≈ marks a conversion by molar mass, not a printed value. Calls of active or inactive are those of the source. The rule behind the calls is not given here.

Experiments:
Cell membrane [1] = experiment: Induction of cytoplasmic membrane depolarization in Staphylococcus aureus ATCC 29213 at 20 ug/ml measured for 12 mins by DiSC35 dye-based fluorescence assay; type: subcellular; details: dose 20.0 µg/ml
Summary of the method: (§1)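 Mid-log bacteria were washed and resuspended at ~10^8 CFU/mL: S. aureus in PBS, E. coli in 5 mM HEPES/5 mM glucose/100 mM KCl (1:1:1). Cells were loaded with diSC35 (10 µM stock) for 30 min (S. aureus) or 40 min (E. coli, plus EDTA). Fluorescence (ex 622/em 670 nm) was read for an 8 min baseline, then every 2 min for 12 min after compound at 20 µg/mL final. Water served as control.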

Cell membrane [2] = experiment: Induction of cytoplasmic membrane depolarization in Escherichia coli ATCC 25922 at 20 ug/ml measured for 12 mins by DiSC35 dye-based fluorescence assay; type: subcellular; details: dose 20.0 µg/ml; summary of the method: as §1
Cell membrane [3] = experiment: Induction of outer membrane permeabilization in Escherichia coli ATCC 25922 at 20 ug/ml measured for 12 mins by NPN dye based fluorescence assay; details: dose 20.0 µg/ml
Summary of the method: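 Mid-log E. coli in HEPES/glucose/KCl at ~10^8 CFU/mL was preincubated 40 min with N-phenylnaphthylamine (10 µM stock). Fluorescence (ex 350/em 420 nm) was read for an 8 min baseline, then every 2 min for 12 min after compound at 20 µg/mL final. Water served as control.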

Cell membrane [4] = experiment: Induction of inner membrane permeabilization in Escherichia coli ATCC 25922 at 20 ug/ml measured for 12 mins by propidium iodide staining based fluorescence microscopic analysis; details: dose 20.0 µg/ml
Summary of the method: (§2)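 Mid-log bacteria were washed and resuspended at ~10^8 CFU/mL and preincubated with propidium iodide (10 µM stock) for 30 min (S. aureus) or 40 min (E. coli). Fluorescence (ex 535/em 617 nm) was read on a plate for an 8 min baseline, then every 2 min for 12 min after compound at 20 µg/mL final. Water served as control.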

Cell membrane [5] = experiment: Induction of inner membrane permeabilization in Staphylococcus aureus ATCC 29213 at 20 ug/ml measured for 12 mins by propidium iodide staining based fluorescence microscopic analysis; details: dose 20.0 µg/ml; summary of the method: as §2
Enterobacteriaceae [6] = experiment: Antibacterial activity against NDM1 producing carbapenem-resistant Enterobacteriaceae clinical isolate 10 assessed as reduction in bacterial growth incubated for 16 to 20 hrs by CLSI-based broth microdilution method; type: functional; details: time 16-20 hrs
Summary of the method: (§3)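 Clinical isolates tested by broth microdilution in cation-adjusted Mueller-Hinton broth. Cultures grown 4-6 h (~10^8 CFU/mL) were diluted to ~10^6 CFU/mL and mixed 1:1 with compound serial dilutions made from 256 down to 0.5 µg/mL (pre-mixing). Plates held at 37 °C for 16-20 h, then read for growth. Each concentration run in duplicate, whole experiment at least twice.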

Enterobacteriaceae [7] = experiment: Antibacterial activity against NDM1 producing carbapenem-resistant Enterobacteriaceae clinical isolate 8 assessed as reduction in bacterial growth incubated for 16 to 20 hrs by CLSI-based broth microdilution method; type: functional; details: time 16-20 hrs; summary of the method: as §3
Enterobacteriaceae [8] = experiment: Antibacterial activity against NDM1 producing carbapenem-resistant Enterobacteriaceae clinical isolate 7 assessed as reduction in bacterial growth incubated for 16 to 20 hrs by CLSI-based broth microdilution method; type: functional; details: time 16-20 hrs; summary of the method: as §3
Enterobacteriaceae [9] = experiment: Antibacterial activity against NDM1 producing carbapenem-resistant Enterobacteriaceae clinical isolate 6 assessed as reduction in bacterial growth incubated for 16 to 20 hrs by CLSI-based broth microdilution method; type: functional; details: time 16-20 hrs; summary of the method: as §3
Enterobacteriaceae [10] = experiment: Antibacterial activity against NDM1 producing carbapenem-resistant Enterobacteriaceae clinical isolate 5 assessed as reduction in bacterial growth incubated for 16 to 20 hrs by CLSI-based broth microdilution method; type: functional; details: time 16-20 hrs; summary of the method: as §3
Enterobacteriaceae [11] = experiment: Antibacterial activity against NDM1 producing carbapenem-resistant Enterobacteriaceae clinical isolate 4 assessed as reduction in bacterial growth incubated for 16 to 20 hrs by CLSI-based broth microdilution method; type: functional; details: time 16-20 hrs; summary of the method: as §3
Enterobacteriaceae [12] = experiment: Antibacterial activity against NDM1 producing carbapenem-resistant Enterobacteriaceae clinical isolate 3 assessed as reduction in bacterial growth incubated for 16 to 20 hrs by CLSI-based broth microdilution method; type: functional; details: time 16-20 hrs; summary of the method: as §3
Enterobacteriaceae [13] = experiment: Antibacterial activity against NDM1 producing carbapenem-resistant Enterobacteriaceae clinical isolate 2 assessed as reduction in bacterial growth incubated for 16 to 20 hrs by CLSI-based broth microdilution method; type: functional; details: time 16-20 hrs; summary of the method: as §3
Enterobacteriaceae [14] = experiment: Antibacterial activity against NDM1 producing carbapenem-resistant Enterobacteriaceae clinical isolate 1 assessed as reduction in bacterial growth incubated for 16 to 20 hrs by CLSI-based broth microdilution method; type: functional; details: time 16-20 hrs; summary of the method: as §3
Klebsiella pneumoniae [15] = experiment: Antibacterial activity against carbapenem-resistant Klebsiella pneumoniae clinical isolate 10 assessed as reduction in bacterial growth incubated for 16 to 20 hrs by CLSI-based broth microdilution method; type: functional; details: time 16-20 hrs; summary of the method: as §3
Klebsiella pneumoniae [16] = experiment: Antibacterial activity against carbapenem-resistant Klebsiella pneumoniae clinical isolate 9 assessed as reduction in bacterial growth incubated for 16 to 20 hrs by CLSI-based broth microdilution method; type: functional; details: time 16-20 hrs; summary of the method: as §3
Klebsiella pneumoniae [17] = experiment: Antibacterial activity against carbapenem-resistant Klebsiella pneumoniae clinical isolate 8 assessed as reduction in bacterial growth incubated for 16 to 20 hrs by CLSI-based broth microdilution method; type: functional; details: time 16-20 hrs; summary of the method: as §3
Klebsiella pneumoniae [18] = experiment: Antibacterial activity against carbapenem-resistant Klebsiella pneumoniae clinical isolate 7 assessed as reduction in bacterial growth incubated for 16 to 20 hrs by CLSI-based broth microdilution method; type: functional; details: time 16-20 hrs; summary of the method: as §3
Klebsiella pneumoniae [19] = experiment: Antibacterial activity against carbapenem-resistant Klebsiella pneumoniae clinical isolate 6 assessed as reduction in bacterial growth incubated for 16 to 20 hrs by CLSI-based broth microdilution method; type: functional; details: time 16-20 hrs; summary of the method: as §3
Klebsiella pneumoniae [20] = experiment: Antibacterial activity against carbapenem-resistant Klebsiella pneumoniae clinical isolate 5 assessed as reduction in bacterial growth incubated for 16 to 20 hrs by CLSI-based broth microdilution method; type: functional; details: time 16-20 hrs; summary of the method: as §3
Klebsiella pneumoniae [21] = experiment: Antibacterial activity against carbapenem-resistant Klebsiella pneumoniae clinical isolate 4 assessed as reduction in bacterial growth incubated for 16 to 20 hrs by CLSI-based broth microdilution method; type: functional; details: time 16-20 hrs; summary of the method: as §3
Klebsiella pneumoniae [22] = experiment: Antibacterial activity against carbapenem-resistant Klebsiella pneumoniae clinical isolate 3 assessed as reduction in bacterial growth incubated for 16 to 20 hrs by CLSI-based broth microdilution method; type: functional; details: time 16-20 hrs; summary of the method: as §3
Klebsiella pneumoniae [23] = experiment: Antibacterial activity against carbapenem-resistant Klebsiella pneumoniae clinical isolate 2 assessed as reduction in bacterial growth incubated for 16 to 20 hrs by CLSI-based broth microdilution method; type: functional; details: time 16-20 hrs; summary of the method: as §3
Enterobacteriaceae [24] = experiment: Antibacterial activity against NDM1 producing carbapenem-resistant Enterobacteriaceae clinical isolate 9 assessed as reduction in bacterial growth incubated for 16 to 20 hrs by CLSI-based broth microdilution method; type: functional; details: time 16-20 hrs; summary of the method: as §3
Salmonella enterica = experiment: Antibacterial activity against Salmonella enterica ATCC 8387 assessed as reduction in bacterial growth incubated for 16 to 20 hrs by CLSI-based broth microdilution method; type: functional; details: time 16-20 hrs
Summary of the method: (§4)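 Broth microdilution following CLSI, in cation-adjusted Mueller-Hinton broth. Inoculum from a 4-6 h culture (~10^8 CFU/mL), diluted to ~10^6 CFU/mL. Water stocks were serially diluted in MHB (256 to 0.5 µg/mL) and mixed 1:1 with the inoculum. Plates ran 16-20 h at 37 °C. MIC was read visually. Each concentration was tested in duplicate, and the experiment was repeated at least twice.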

Escherichia coli = experiment: Antibacterial activity against Escherichia coli ATCC 25922 assessed as reduction in bacterial growth incubated 16 to 20 hrs by CLSI-based broth microdilution method; type: functional; details: time 16-20 hrs; summary of the method: as §4
Enterococcus faecalis = experiment: Antibacterial activity against Enterococcus faecalis ATCC 29212 assessed as reduction in bacterial growth incubated 16 to 20 hrs by CLSI-based broth microdilution method; type: functional; details: time 16-20 hrs; summary of the method: as §4
Klebsiella pneumoniae [25] = experiment: Antibacterial activity against carbapenem-resistant Klebsiella pneumoniae clinical isolate 1 assessed as reduction in bacterial growth incubated for 16 to 20 hrs by CLSI-based broth microdilution method; type: functional; details: time 16-20 hrs; summary of the method: as §3
Staphylococcus aureus = experiment: Bactericidal activity against early exponential phase of Staphylococcus aureus ATCC 29213 at 4X MIC measured after 6 hrs by time-kill kinetic assay; type: functional, organism-based
Summary of the method: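 S. aureus ATCC 29213 overnight culture diluted 1:10,000 in MHB and shaken at 225 rpm, 37 °C for 2 h to early exponential phase. Exposed to compound at 4× MIC in tubes, 37 °C, 225 rpm. Samples spun down, resuspended in PBS, plated as ten-fold dilutions on MHA overnight at 37 °C, and CFU/mL counted. Biological replicates.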

What does the source list for `CN[C@H](CC(C)C)C(=O)N[C@H]1C(=O)N[C@@H](CC(N)=O)C(=O)N[C@H]2C(=O)N[C@H]3C(=O)N[C@H](C(=O)N[C@H](C(=O)O)c4cc(O)cc(O)c4-c4cc3ccc4O)[C@H](O)c3ccc(c(Cl)c3)Oc3cc2cc(c3O[C@@H]2O[C@H](CO)[C@@H](O)[C@H](O)[C@H]2O[C@H]2C[C@](C)(N)[C@H](O)[C@H](C)O2)Oc2ccc(cc2Cl)[C@H]1O` [VANCOMYCIN]?
Activity (Cell membrane [1]): inactive; Activity (Cell membrane [2]): inactive; Activity (Cell membrane [3]): inactive; Activity (Cell membrane [4]): inactive; Activity (Cell membrane [5]): inactive; MIC (Enterobacteriaceae [6]): > 64 µg/mL; MIC (Enterobacteriaceae [7]): 64 µg/mL (≈ 44.2 µM); MIC (Enterobacteriaceae [8]): 64 µg/mL (≈ 44.2 µM); MIC (Enterobacteriaceae [9]): 64 µg/mL (≈ 44.2 µM); MIC (Enterobacteriaceae [10]): 64 µg/mL (≈ 44.2 µM); MIC (Enterobacteriaceae [11]): > 64 µg/mL; MIC (Enterobacteriaceae [12]): > 64 µg/mL; MIC (Enterobacteriaceae [13]): > 64 µg/mL; MIC (Enterobacteriaceae [14]): > 64 µg/mL; MIC (Klebsiella pneumoniae [15]): > 64 µg/mL; MIC (Klebsiella pneumoniae [16]): 64 µg/mL (≈ 44.2 µM); MIC (Klebsiella pneumoniae [17]): > 64 µg/mL; MIC (Klebsiella pneumoniae [18]): > 64 µg/mL; MIC (Klebsiella pneumoniae [19]): > 64 µg/mL; MIC (Klebsiella pneumoniae [20]): 64 µg/mL (≈ 44.2 µM); MIC (Klebsiella pneumoniae [21]): 64 µg/mL (≈ 44.2 µM); MIC (Klebsiella pneumoniae [22]): > 64 µg/mL; MIC (Klebsiella pneumoniae [23]): > 64 µg/mL; MIC (Enterobacteriaceae [24]): 64 µg/mL (≈ 44.2 µM); MIC (Salmonella enterica): 32 µg/mL (≈ 22.1 µM); MIC (Escherichia coli): 64 µg/mL (≈ 44.2 µM); MIC (Enterococcus faecalis): 2 µg/mL (≈ 1.38 µM); MIC (Klebsiella pneumoniae [25]): > 64 µg/mL; Activity (Staphylococcus aureus): inactive
